Assay outcomes deposited in PubChem by several laboratories.
Only some compounds are listed: those with a hit (about 2.7% of all), similar ones and a draw of the others.
LYP act = LYP phosphatase activators, primary screen, biochemical, DiFMUP fluorescence, 2 µM. recombinant LYP; 0 = plate median, 100 = signal doubled. activation, % at 2 µM. 96,000 compounds, 0.11% hits. AID 697, 2007;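 active = activation at 2 µM above a set limit, the mean plus 5 SD, cut at about 37% in these data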
Target sequence (Q9Y2R2 whole entry, looked up): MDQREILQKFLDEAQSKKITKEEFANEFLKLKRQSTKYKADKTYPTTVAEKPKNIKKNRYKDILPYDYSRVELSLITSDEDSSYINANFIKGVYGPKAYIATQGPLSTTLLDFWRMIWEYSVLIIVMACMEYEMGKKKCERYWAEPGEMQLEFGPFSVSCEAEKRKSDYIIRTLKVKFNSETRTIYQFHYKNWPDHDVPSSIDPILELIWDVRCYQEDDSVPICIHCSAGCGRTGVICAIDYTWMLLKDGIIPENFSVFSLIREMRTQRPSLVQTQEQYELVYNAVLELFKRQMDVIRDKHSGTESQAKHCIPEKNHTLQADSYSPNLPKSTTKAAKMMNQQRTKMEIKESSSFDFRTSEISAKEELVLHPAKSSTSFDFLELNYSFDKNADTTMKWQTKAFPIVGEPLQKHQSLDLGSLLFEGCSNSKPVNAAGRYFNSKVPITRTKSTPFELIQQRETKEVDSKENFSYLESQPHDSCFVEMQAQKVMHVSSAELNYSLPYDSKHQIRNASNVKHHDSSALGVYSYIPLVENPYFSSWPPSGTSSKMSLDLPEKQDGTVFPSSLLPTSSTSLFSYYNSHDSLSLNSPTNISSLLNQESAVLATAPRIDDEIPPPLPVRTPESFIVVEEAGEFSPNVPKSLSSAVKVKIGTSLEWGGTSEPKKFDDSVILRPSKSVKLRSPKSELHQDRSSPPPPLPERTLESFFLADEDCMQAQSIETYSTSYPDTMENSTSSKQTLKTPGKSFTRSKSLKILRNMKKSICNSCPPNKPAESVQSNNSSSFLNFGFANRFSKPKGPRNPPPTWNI
PTPN22 inh 2 = PTPN22 phosphatase inhibitors, primary screen, biochemical, DiFMUP fluorescence, 2 µM; Tyrosine-protein phosphatase non-receptor type 22 (Homo sapiens), Q9Y2R2; recombinant LYP catalytic domain; inhibition, % at 2 µM; 96,000 compounds, 0.21% hits;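 active = inhibition at 2 µM at or above a set limit, the screen mean plus 3 SD, cut at about 24% in these data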;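 note: 0% = DMSO with enzyme and 100% = enzyme fully blocked by orthovanadate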
PLK1 kinase inh = human PLK1 kinase inhibitors, primary screen, biochemical, TR-FRET. Serine/threonine-protein kinase PLK1 (Homo sapiens), P53350. recombinant PLK1 kinase, TR-FRET peptide phosphorylation. AID 619, 2007. inhibition, % at 10 µM. 97,000 compounds, 0.53% hits;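 active = inhibition of 50% or more in the single-concentration screen; inactive = inhibition below 50%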;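 note: 0% = DMSO max control and 100% = H-89 dihydrochloride min control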
Plk1 PBD FP = Plk1 polo box domain binding inhibitors, primary screen, biochemical, fluorescence polarization; Serine/threonine-protein kinase PLK1 (Homo sapiens), P53350; Plk1 PBD phosphopeptide binding; inhibition, %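 (tested at about 20 µM)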; 97,000 compounds, 0.13% hits; in the data active = inhibition above about 34%, passing the limit was not always enough
PLAP act = PLAP enzyme activators, biochemical, luminescence, HTS; Alkaline phosphatase, placental type (Homo sapiens), P05187; purified PLAP enzyme, luminescent substrate read-out; hits give high values; activation fold at 20 µM; 96,000 compounds, 1.2% hits; AID 696, 2007; in the data active = activation fold above about 2
HIV Rev-RRE inh = HIV-1 Rev-RRE binding inhibitors, primary screen, biochemical, FRET, protein-RNA interaction | Rev peptide-RRE RNA binding | 97,000 compounds, 0.79% hits | AID 704, 2007 | inhibition, % at 8 µM | P05866;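 active = inhibition above the screen-wide mean plus 3 SD, cut at about 35% in these data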;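 note: 0% = median DMSO wells and 100% = median Neomycin B control wells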
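Test system: labelled RRE RNA duplex and labelled Rev peptide. Times: 5 min compound–RNA preincubation, then 15 min with peptide, 25 °C. Doses: single-dose 8 µM. Measured by: FRET, excitation 480 nm, emission 540 nm donor and 671 nm acceptor. Measure: % inhibition of FRET ratio versus controls.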
Numbers without * were called inactive; · = no result given; [ ] = remark or other dose.

SMILES	LYP act	PTPN22 inh 2	PLK1 kinase inh	Plk1 PBD FP	PLAP act	HIV Rev-RRE inh
CCCC(=O)Nc1nc2c(OC)ccc(OC)c2s1	·	·	63*	0	0.8	0
CCCCC1(C)OC(=O)C(=Cc2ccc(N(C)C)cc2)C(=O)O1 (stereo not given)	2	2	-12	-9	1.2	54*
CCCC1C2CN(C(C)C)CC=C2C(C#N)=C(N)C1(C#N)C#N (stereo not given)	5	-7	-5	-1	1.1	70*
Brc1ccc(-c2cnc(-c3cccs3)o2)cc1	-1	0	-10	-22	1.1	16
O=C(NNc1nc2ccccc2s1)c1ccccc1F	2	-4	-8	1	2.3*	4
CNC(=O)N(O)C1N(C)C(=O)N(CC(=O)OC)C1(C)C (stereo not given)	10	-10	-11	39	1	3
CC(=O)N1CCc2cc(C(=O)CN3CCCN(Cc4ccc(F)cc4)C3)ccc21	2	-3	68*	19	1.6	-3
O=C1c2cccc3c(N4CCCCC4)ccc(c23)C(=O)N1CCO	-3	8	-30	-141	0.8	118*[fluorescence artefact?]
Cc1nn(CCC(=O)NNC(=S)Nc2ccc(Cl)cc2)c(C)c1[N+](=O)[O-]	26	-27	-11	9	·	0
CS(=O)(=O)N(CC(=O)NCCC1=CCCCC1)c1ccc2c(c1)OCO2	1	2	1	-11	1.2	-1
N#C/C(C(=O)N1CCOCC1)=C1/SC(Cc2ccccc2)C(=O)N1c1ccccc1 (stereo not given)	-2	-1	8	-10	1.4	44*
N#Cc1nc(COc2ccc(Br)cc2)oc1NCCCn1ccnc1	-5	4	-7	-3	2.2*	13
COc1cccc(NC(=O)Cn2c(-c3cncs3)nc3ccccc32)c1	3	-5	-5	-17	2*	4
CS(=O)(=O)N(CC(=O)NCc1ccco1)c1ccccc1Cl	-5	2	-34	-1	1	8
CC(=O)Nc1cc(OC(C)=O)c2nonc2c1OC(C)=O	11	-12	5	54*	1	5
COc1ccc(-c2nn(C)c3sc(C(=O)NCc4ccco4)cc23)cc1OC	·	·	·	·	0.8	·
O=C(CCCOc1ccc(Cl)cc1Cl)Nc1ccncc1	-5	5	54*	-5	1.4	12
CNc1nc2[nH]c(=O)c3c(c2s1)OC(N)=C(C#N)C3c1cccc(F)c1 (stereo not given)	2	0	4	-19	0.9	99*[fluorescence artefact?]
Cc1ncsc1CCOC(=O)c1cccc([N+](=O)[O-])c1	·	·	-2	·	·	·
Cc1n[nH]c(C)c1N1C(=O)c2cccc3c(N4CCCCCC4)ccc(c23)C1=O	-4	4	-104	-182	1.1	134*[fluorescence artefact?]
O=C1S/C(=C/c2ccc(N3CCOCC3)o2)C(=O)N1Cc1ccc(F)cc1	6	-2	-17	-34	1.1	115*[fluorescence artefact?]
CCN(CC)S(=O)(=O)c1cc(C(=O)OC)ccc1Cl	-1	0	-10	-11	1	3
CC1=Nc2ccccc2/C1=C\c1nc(-c2ccccc2)oc1O	-6	3	-21	-27	0.8	54*
O=C1CCC(=O)N1c1nc2n(n1)C(c1ccccc1)C=C(c1ccc(Br)cc1)N2 (stereo not given)	-5	4	-4	-20	2*	84*[fluorescence artefact?]
Cc1ccc(NC(=O)CCC(=O)OCC(=O)c2ccc(Oc3ccc([N+](=O)[O-])cc3)cc2)cc1C	-1	1	-13	-13	1	2
SMILES	LYP act	PTPN22 inh 2	PLK1 kinase inh	Plk1 PBD FP	PLAP act	HIV Rev-RRE inh
CCN1CCCC1CNc1ncnc2c1[nH]c1ccc(Cl)cc12 (stereo not given)	3	-4	-5	4	2.1*	6
Cc1ccc(-n2c(C3CC3c3ccc(Cl)cc3)n[nH]c2=S)cc1 (stereo not given)	-4	7	-7	-8	1.1	7
CCOC(=O)C1CCN(c2ncnc3c2cnn3-c2ccccc2)CC1	1	-4	-13	2	1	10
OCc1nc2ccccc2n1C/C=C/c1ccccc1	0	0	-5	6	2*	2
COCCN(C(=O)Cc1cccs1)C(C(=O)NCc1ccc(OC)cc1)c1ccc(C(C)C)cc1 (stereo not given)	·	·	0	17	2.6*	4
COc1ccccc1C1C=C(c2ccc(Cl)cc2)Nc2nc(N3C(=O)CCC3=O)nn21 (stereo not given)	2	-4	4	11	1.9	25
CC1(C)C(N(O)C(=O)Nc2ccc(Cl)cc2)N(c2ccc(Cl)cc2)C(=O)N1CC(=O)NN (stereo not given)	-6	9	-4	-8	2*	11
COC(=O)C1=NN(c2ccccc2)C2(S1)SC(C(C)=O)=C(C)N2c1ccccc1 (stereo not given)	2	1	-3	25	1	0
O=C(NCc1cccnc1)c1cccc(Cl)c1	-8	11	3	-3	1.1	3
CC(=O)Nc1ccc(Nc2ncnc3c2cnn3-c2cccc(C)c2)cc1	-4	6	-1	-17	1	10
O=C(CSc1nc2ccc([N+](=O)[O-])cc2[nH]1)NCCc1ccccc1	6	-3	-9	-9	1.3	1
FC(F)(F)c1cc(C(F)(F)F)c2ccc(N/N=C/c3cccc(Cl)c3)nc2n1	-3	5	-8	-11	1	7
Cc1ccccc1CSc1nsc(N)n1	1	2	-11	-3	1.1	9
Cc1ccsc1C1C=C(c2cccc(Br)c2)Nc2ncnn21 (stereo not given)	-3	3	2	-29	1.1	81*[fluorescence artefact?]
CCN1CCN(CCCNC(=O)C2c3ccccc3C(=O)N(C)C2c2ccc(OC)cc2)CC1 (stereo not given)	14	-15	-3	-7	1.3	-4
O=C(CN1C(=O)CCC1=O)Nc1nc(-c2ccccn2)cs1	2	-6	-2	17	2.2*	9
NC(=O)c1cnn(Cc2ccc(Cl)cc2)c1N	5	-7	-12	-4	0.9	7
COc1cc(C)c(Cl)cc1S(=O)(=O)NCCN1CCOCC1	10	-8	-3	-9	1.7	0
COCCCN1C(=O)C(O)=C(C(=O)c2ccco2)C1c1ccc(Br)cc1 (stereo not given)	-16	17	-12	-1	1	4
CCc1ccc(S(=O)(=O)NCc2cn3ccccc3n2)s1	-2	3	-13	25	2*	1
COC(=O)c1ccc(Nc2cc(C)nc3ncnn23)cc1	8	-10	5	27	2.2*	7
c1ccc(-c2nnc(CSc3nc4ccccc4[nH]3)o2)cc1	10	-12	7	-8	2.2*	2
O=[N+]([O-])c1ccc(/C=N/Nc2nc(N3CCCCCC3)nc(N3CCCCCC3)n2)o1	-8	9	-11	-6	·	46*
COc1cc2[nH]c(=S)n(Cc3ccco3)c(=O)c2cc1OC	-1	4	-8	11	1.2	9
O=C(NC1CCS(=O)(=O)C1)c1cn(-c2ccccc2)nc1-c1ccccc1 (stereo not given)	-1	-2	-15	26	1	0
